# Sampled rows, rich in hits. Any-hit rate of the full collection: about 5.9%.
# IDH1 R132H inh – IDH1 R132H (human) inhibition; O75874; IDH1 R132H reductase, diaphorase/resazurin fluorescence, 60 min; inhibition, % at 10 µM; AID 624101; hit rate 0.18% among 70,000; in the data active = inhibition above about 34%; inconclusive = no clear call, values can overlap the other calls; inactive = below about 11%;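 note: 0% = DMSO and 100% = no enzyme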
# Target sequence (O75874 whole entry R132H): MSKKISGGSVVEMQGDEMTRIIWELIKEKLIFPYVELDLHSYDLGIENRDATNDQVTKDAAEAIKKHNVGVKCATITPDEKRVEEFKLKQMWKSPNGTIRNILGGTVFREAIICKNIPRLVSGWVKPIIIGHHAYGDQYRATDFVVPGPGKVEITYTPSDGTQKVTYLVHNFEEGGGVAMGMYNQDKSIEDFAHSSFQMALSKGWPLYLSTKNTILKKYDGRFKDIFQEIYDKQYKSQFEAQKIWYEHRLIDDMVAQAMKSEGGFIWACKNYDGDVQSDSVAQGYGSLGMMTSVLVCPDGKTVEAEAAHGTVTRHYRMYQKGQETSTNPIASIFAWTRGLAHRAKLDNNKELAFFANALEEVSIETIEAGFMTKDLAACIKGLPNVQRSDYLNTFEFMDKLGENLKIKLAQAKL
# GASC1 inh – KDM4C (human) demethylase inhibition. Q9H3R0. hit rate 0.15% among 96,000. AID 720574. inhibition, % at 12.5 µM. GST-KDM4C 2-372, H3K9me3 peptide, LANCE TR-FRET;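 active = mean replicate inhibition above about 25%, with at least 55% of replicates also reaching it, limit read from the data, passing the limit was not always enough; inconclusive = only one of those two conditions met; inactive = neither condition met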
#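 System – N-terminal GST-fused human GASC-1 (KDM4C) fragment, residues 2-372 · Input – enzyme final amount 10 nM · Technique – LANCE TR-FRET, Eu antibody, ULight-streptavidin, EDTA, ex 340 nm, em 618/671 nm · Medium – HEPES buffer, pH 7.5, plus ascorbate · Incubation – enzyme reaction 30 min, then detection 60 min, both room temperature · Reagent – H3K9me3 peptide with Fe(II)/2OG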
# T cruzi growth-1 – blocks T. cruzi growth in NIH3T3 culture; AID 624255; inhibition, % at 8.34 µM; hit rate 5.9% among 77,000; T. cruzi beta-gal in NIH3T3, GalScreen luminescence, 90 h;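 active = mean inhibition above about 93%, with at least 55% of replicates each passing it, limit read from the data, passing the limit was not always enough; inconclusive = only one of those two conditions holds; inactive = neither condition holds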
# Pf Dd2 inh – blocks growth of Plasmodium falciparum Dd2 parasites | P. falciparum Dd2 growth, SYBR Green, 72 h; hits give low values | hit rate 2.3% among 94,000 | AID 1159554 | activity change, % at 10 µM; in the data active = activity change below about -80%; inconclusive = no clear call, values can overlap the other calls
# T cruzi growth-2 – blocks T. cruzi growth in NIH3T3 host cells; shares compounds with T cruzi growth-1; T. cruzi beta-gal in NIH3T3, GalScreen luminescence, 90 h; inhibition, % at 8.35 µM; hit rate 72% among 5,600; AID 651739;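 active = mean replicate inhibition above about 95% and at least 55% of replicates individually reaching it, limit read from the data; inconclusive = only one of the two criteria is met; inactive = neither criterion is met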
# T cruzi growth-3 – Trypanosoma cruzi proliferation inhibition | shares compounds with T cruzi growth-1 | T. cruzi beta-gal in NIH3T3, GalScreen luminescence, 90 h | inhibition, % at 2.09 µM | hit rate 21% among 5,600 | AID 651740;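 active = mean inhibition above about 95%, with at least 55% of replicates also reaching it, limit read from the data; inconclusive = meets just one of the two conditions; inactive = meets neither condition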;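 note: plate controls were neutral control median for no effect and positive control median for full effect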
# 3T3 cytotox – NIH/3T3 (mouse) viability loss; AID 651742; shares compounds with T cruzi growth-1; cytotoxicity (signal decrease), % at 8.35 µM; hit rate 14% among 5,600; NIH/3T3 viability, CellTiter-Glo ATP luminescence, 90 h;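 active = mean signal decrease across replicates above about 35% based on untreated-well scatter, with enough replicates individually passing, limit read from the data; inconclusive = no rule stated though some were filed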;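 note: 0% = median of neutral control wells and 100% = median of positive control wells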
# 3T3 cytotox 2 – NIH/3T3 (mouse) viability loss. shares compounds with T cruzi growth-1. NIH/3T3 viability, CellTiter-Glo ATP luminescence, 90 h. inhibition, % at 24.9 µM. hit rate 56% among 5,600;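 active = mean loss of cell viability signal at or above a set limit, and enough replicates individually reaching it; inconclusive = meets only the mean limit or only the replicate share; inactive = meets neither condition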;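 note: 0% = median of neutral control wells and 100% = median of positive control wells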
# An asterisk follows results filed as active; ? = inconclusive; . = no result shown; ! = not confirmed by another sample.
SMILES,IDH1 R132H inh,GASC1 inh,T cruzi growth-1,Pf Dd2 inh,T cruzi growth-2,T cruzi growth-3,3T3 cytotox,3T3 cytotox 2
C[C@@H]1CCCCO[C@H](CN(C)S(=O)(=O)c2ccccc2)[C@H](C)CN([C@@H](C)CO)C(=O)c2cc(NC(=O)Nc3ccc(F)cc3)ccc2O1,.,-3,105*,-72,109*,66,-25,24
CN1[C@H](C(=O)NC2CCCCC2)[C@@H](CO)[C@@H]2Cn3c(ccc(-c4cccc(F)c4)c3=O)[C@@H]21,.,4,?,-6,1,34,8,16
C[C@@H]1CN([C@H](C)CO)C(=O)Cc2cc(NC(=O)Nc3ccc4c(c3)OCO4)ccc2O[C@H]1CN(C)Cc1ccc(Oc2ccccc2)cc1,-1,11,?,9,113*,69,29,31*
Cc1cccc(-n2c(SCC(=O)N3CCOCC3)nnc2-c2ccccc2)c1,0,.,.,.,.,.,.,.
CN1c2ccc(-c3ccc(F)cc3)cc2[C@@H]2[C@@H](CCN2C(=O)C2CCOCC2)[C@@H]1CO,.,0,98*,2,106*,87,4,-1
C[C@@H]1CCCCO[C@H](CN(C)Cc2ccccc2)[C@H](C)CN([C@@H](C)CO)C(=O)c2cc(NS(C)(=O)=O)ccc2O1,-4,0,56,-31,.,.,.,.
CCCC#Cc1ccc2c(c1)O[C@@H](CN(C)Cc1ccncc1)[C@H](C)CN([C@H](C)CO)S2(=O)=O,7,8,117*,-70,98*,102*,72*,105*
COc1ccc(S(=O)(=O)Nc2ccc3c(c2)CC(=O)N([C@@H](C)CO)C[C@@H](C)[C@@H](CN(C)Cc2ccc4c(c2)OCO4)O3)cc1,1,-1,52,-40,.,.,.,.
CN(C)C(=O)c1cccc(-c2ccc3c(c2)[C@@H]2[C@@H](CCN2C(=O)c2ccccc2F)[C@H](CO)N3)c1,.,0,101*,-31,101*,64,15,-18
COc1ccc(CN(C)C[C@H]2OCCCC[C@H](C)Oc3ccc(NC(=O)Nc4ccc(OC)cc4)cc3C(=O)N([C@H](C)CO)C[C@H]2C)cc1,.,8,106*,-61,103*,57,21,25*
C[C@@H]1CCCCO[C@@H](CN(C)S(=O)(=O)c2ccc(Cl)cc2)[C@@H](C)CN([C@H](C)CO)C(=O)c2cc(NS(=O)(=O)c3ccc(Cl)cc3)ccc2O1,-1,-1,74,-24,.,.,.,.
O=C(O)C[C@H]1CC[C@@H]2[C@H](COC[C@H](O)CN2S(=O)(=O)c2ccc(Oc3ccccc3)cc2)O1,.,1,-43,55,.,.,.,.
O=C(Nc1ccc(F)cc1)N1CCCCN2[C@@H](CO)[C@@H](c3ccc(C#Cc4ccccc4)cc3)[C@@H]2C1,.,-4,121*,-78,108*,115*,118*,105*
O=C(c1cccc(F)c1)N1CCCCN2[C@@H](CO)[C@@H](c3ccc(-c4ccccc4)cc3)[C@@H]2C1,.,0,33,-58,.,.,.,.
C[C@H]1CN([C@@H](C)CO)C(=O)Cc2cc(NS(C)(=O)=O)ccc2O[C@@H]1CN(C)Cc1ccc(Cl)c(Cl)c1,-3,2,70,-32,.,.,.,.
CS(=O)(=O)N(CC(=O)Nc1cccc([N+](=O)[O-])c1)C1CCCCC1,3,.,.,.,.,.,.,.
COc1ccccc1-c1ccc2c(c1)O[C@@H](CN(C)S(=O)(=O)c1ccc(C)cc1)[C@H](C)CN([C@H](C)CO)S2(=O)=O,0,-2,127*,-84*,105*,103*,30,45*
O=C(C[C@H]1CC[C@@H](NC(=O)CN2CCOCC2)[C@H](CO)O1)NC1CCC1,0,2,.,4,.,.,.,.
CCCC#Cc1ccc([C@@H]2[C@@H](CO)N3CCCCN(S(=O)(=O)CC)C[C@@H]23)cc1,.,-2,102*,14,50,10,30,35*
CN(C)C(=O)c1cccc(-c2ccc3c(c2)[C@@H]2[C@@H](CCN2C(=O)C2CCOCC2)[C@@H](CO)N3)c1,.,1,94,4,.,.,.,.
C[C@@H]1CN([C@H](C)CO)C(=O)c2cc(C#CCN(C)C)cnc2O[C@H]1CN(C)Cc1ccccc1,-1,.,-113,-8,.,.,.,.
CCC(=O)N1[C@H](C(=O)NCC2CC2)[C@@H](CO)[C@@H]2Cn3c(cccc3=O)[C@@H]21,.,-1,6,7,.,.,.,.
CCc1cnc(N2[C@H](CO)[C@@H](c3ccc(C#Cc4ccccc4F)cc3)[C@@H]2C#N)s1,.,-1,103*,-40,96*,111*,-16,85*
COc1ccc(C#Cc2cnc3c(c2)C(=O)N([C@@H](C)CO)C[C@H](C)[C@@H](CN(C)C)O3)cc1,0,4,49,-42,.,.,.,.
O=C(Nc1ccc(F)cc1)N1CCCCN2[C@H](C1)[C@H](c1ccc(C3=CCCCC3)cc1)[C@@H]2CO,.,-2,112*,-24,106*,39,-1,86*
SMILES,IDH1 R132H inh,GASC1 inh,T cruzi growth-1,Pf Dd2 inh,T cruzi growth-2,T cruzi growth-3,3T3 cytotox,3T3 cytotox 2
Cc1ccccc1S(=O)(=O)N1CCCCN2[C@@H](CO)[C@@H](c3ccc(-c4cccc(F)c4)cc3)[C@@H]2C1,.,-5,55,-76,.,.,.,.
COC(=O)C[C@@H]1CC[C@H]2[C@H](COc3ccc(NC(=O)c4cc(F)cc(F)c4)cc3C(=O)N2C)O1,.,-1,-25,6,.,.,.,.
C[C@H]1CCCCO[C@@H](CN(C)C(=O)Nc2ccc(C(F)(F)F)cc2)[C@@H](C)CN([C@@H](C)CO)C(=O)c2cc(NS(C)(=O)=O)ccc2O1,0,1,109*,-41,107*,35,24,0
C[C@@H]1CCCCO[C@@H](CN(C)Cc2ccncc2)[C@H](C)CN([C@@H](C)CO)C(=O)c2cc(NC(=O)Nc3ccc(C(F)(F)F)cc3)ccc2O1,1,2,86,-15,.,.,.,.
C[C@@H]1CCCCO[C@H](CN(C)C(=O)Nc2ccc(C(F)(F)F)cc2)[C@H](C)CN([C@H](C)CO)C(=O)c2cc(NS(=O)(=O)c3ccc(Cl)cc3)ccc2O1,1,-5,99*,-61,?,118*,27,18
O=C(NCC(F)(F)F)[C@@H]1[C@@H](CO)[C@@H]2Cn3c(cccc3=O)[C@H]1N2C(=O)C1CC1,.,0,?,-13,1,39,-13,3
C[C@@H]1CN([C@@H](C)CO)C(=O)c2cc(C#Cc3cccnc3)cnc2O[C@@H]1CN(C)Cc1ccc(F)cc1,0,-1,.,-26,.,.,.,.
Cc1ccc(S(=O)(=O)N(C)C[C@H]2OCCCC[C@@H](C)Oc3ccc(NS(=O)(=O)c4ccc(Cl)cc4)cc3C(=O)N([C@@H](C)CO)C[C@H]2C)cc1,-1,-3,?,-49,103*,116*,-34,-16
